Data: ChEMBL document CHEMBL1154474, “Pharmacophore based discovery of potential antimalarial agent targeting haem detoxification pathway” (Eur J Med Chem, 2008)
Several values for one entry are separate records, joined by “and”; a condition that tells them apart may be missing. Equal entries are not always repeated. Structures can show the parent of a compound that is named as a salt.

Key:
Plasmodium falciparum [1] = assay: Antimalarial activity against chloroquine-resistant Plasmodium falciparum K1; assay type: functional, organism-based
Plasmodium falciparum [2] = assay: Antimalarial activity against chloroquine and pyrimethamine-resistant Plasmodium falciparum K1 after 24 hrs by [3H]hypoxanthine uptake; assay type: functional, organism-based
Plasmodium falciparum [3] = assay: Antimalarial activity against chloroquine-resistant Plasmodium falciparum K1 after 48 hrs by [G-3H]hypoxanthine uptake; assay type: functional, organism-based; conditions: K1, 48 h
Plasmodium falciparum [4] = assay: Antimalarial activity against chloroquine-resistant Plasmodium falciparum K1 after 72 hrs; assay type: functional, organism-based; conditions: K1, 72 h
[5] = Ionisation constant for the compound; assay type: physicochemical
In short: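 Spectrophotometric pKa determination on a UV spectrometer, with measurements in buffers from pH 5.8 to 11.2 and in 0.1 M NaOH and 0.1 M HCl. The pH 5.8–8.0 buffers were made from 0.1 M KH2PO4/K2HPO4, and the pH 8.4–11.2 buffers from 0.1 M glycine with 0.1 M NaOH. Two constants (pKa1, pKa2) were reported.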

Plasmodium falciparum [6] = assay: Antimalarial activity against chloroquine-resistant Plasmodium falciparum K1 by [3H]hypoxanthine uptake; assay type: functional, organism-based

| Structure (SMILES) | IC50 (Plasmodium falciparum [1]) [µM] | IC50 (Plasmodium falciparum [3]) [µM] | further results |
| --- | --- | --- | --- |
| C[n+]1c2ccc(Cl)c(Cl)c2cc2[nH]c3ccccc3c21 | 0.44 | – | – |
| CS(=O)(=O)Nc1ccc(Nc2c3ccc(Cl)cc3nc3cc(Cl)ccc23)cc1 | – | – | IC50 (Plasmodium falciparum [2]; Plasmodium falciparum, K1): 0.35 µM |
| CCN(CC)Cc1cc(Nc2ccnc3cc(Cl)ccc23)cc(-c2ccc(Cl)cc2)c1F | – | 0.069 | – |
| CN(C)c1ccc(Nc2c3ccccc3nc3cc(N)ccc23)cc1 | – | – | IC50 (Plasmodium falciparum [2]): 0.8 µM and 0.35 µM |
| NS(=O)(=O)c1ccc(Nc2c3ccc(Cl)cc3nc3cc(Cl)ccc23)cc1 | – | – | IC50 (Plasmodium falciparum [2]; Plasmodium falciparum, K1): 0.62 µM |
| C[n+]1c2ccc(Br)cc2cc2[nH]c3ccc([N+](=O)[O-])cc3c21 | 100 | – | – |
| Oc1ccc(Nc2ccnc3cc(Cl)ccc23)cc1 | – | 2.3 | – |
| O=C1CC(c2ccc(C(F)(F)F)cc2)CC2C1C(=O)c1cc(Cl)ccc1N2O (centres undefined) | – | – | IC50 (Plasmodium falciparum [4]): 0.4 µM |
| CN(C)CCCN(CCCN(C)C)CCCN1c2ccccc2Sc2ccc(Cl)cc21 | 0.42 | – | – |
| CC(c1cc(C(F)(F)F)nc2c(C(F)(F)F)cccc12)C1CCCCN1 (centres undefined) | – | 0.0094 | – |
| CNc1ccc(Nc2c3ccccc3nc3cc(Cl)ccc23)cc1 | – | – | IC50 (Plasmodium falciparum [2]; Plasmodium falciparum, K1): 1.2 µM |
| CN(C)CCCN1c2ccc(NCc3cnc[nH]3)cc2Sc2ccc(Cl)cc21 | 1.8 | – | – |
| CN(C)CCCC(=O)Nc1ccc2c(c1)Sc1ccc(Cl)cc1N2C | 7 | – | – |
| CCNCc1cc(Cc2ccnc3cc(Cl)ccc23)ccc1O | – | 0.0388 | – |
| Oc1ccc(Cc2ccnc3cc(Cl)ccc23)cc1CN1CCCC1 | – | 0.0115 | – |
| CC(C)(C)NCc1cc(Cc2ccnc3cc(Cl)ccc23)ccc1O | – | 0.0091 | – |
| CN(C)CCCC(=O)Nc1ccc2c(c1)Sc1ccc(Cl)cc1N2CCCN(C)C | 2 | – | – |
| CCCCN(CCCC)CCC(C)c1cc2c(Cl)cc(Cl)cc2c2cc(C(F)(F)F)ccc12 (centres undefined) | – | 0.0028 | – |
| C=C[C@@H]1CN2CC[C@@H]1C[C@H]2[C@H](O)c1ccnc2ccccc12 | – | 0.0562 | – |
| CCN(CC)CCCC(C)NC1=CC=NCC1 (centres undefined) | – | 15.1 | – |
| CCOc1ccc(/C=C/C(=N\NC(=O)c2cccnc2)c2ccc(O)cc2)cc1OC | – | – | pKa [5]: 6.87 |
| CN(C)CCC/N=C1\CC(c2ccc(Cl)cc2Cl)CC2Nc3ccc(Cl)cc3C(=O)C12 (centres undefined) | – | – | IC50 (Plasmodium falciparum [4]): 0.0095 µM |
| CCN(CC)Cc1cc(Cc2ccnc3cc(Cl)ccc23)ccc1O | – | 0.018 | – |
| CCN(CC)Cc1cc(Nc2ccncc2)ccc1O | – | 1.3 | – |
| NCc1cc(Cc2ccnc3cc(Cl)ccc23)ccc1O | – | 0.166 | – |

| Structure (SMILES) | IC50 (Plasmodium falciparum [1]) [µM] | IC50 (Plasmodium falciparum [3]) [µM] | further results |
| --- | --- | --- | --- |
| CN(C)CCCN(C)CCCN1c2ccccc2Sc2ccccc21 | 1 | – | – |
| CN(C)c1ccc(Nc2c3ccccc3nc3cc(Cl)ccc23)cc1 | – | – | IC50 (Plasmodium falciparum [2]; Plasmodium falciparum, K1): 1.1 µM |
| O=C1CC(c2ccc(Cl)cc2Cl)CC2Sc3ccc(Cl)cc3C(=O)C12 (centres undefined) | – | – | IC50 (Plasmodium falciparum [4]): 0.016 µM |
| Oc1c(CN2CCCC2)cc(Nc2c3ccccc3nc3cc(Cl)ccc23)cc1CN1CCCC1 | – | 0.0091 | – |
| C=C[C@@H]1CN2CC[C@@H]1C[C@@H]2[C@@H](O)c1ccnc2ccccc12 | – | 0.0906 | – |
| C[n+]1c2ccc(Cl)cc2cc2[nH]c3cc(Cl)ccc3c21 | 0.045 | – | – |
| C[n+]1c2ccccc2cc2[nH]c3cc([N+](=O)[O-])cc([N+](=O)[O-])c3c21 | 0.65 | – | – |
| C[n+]1c2ccccc2c(C(=O)O)c2[nH]c3ccc(Br)cc3c21 | 0.26 | – | – |
| C[n+]1c2ccccc2cc2[nH]c3c([N+](=O)[O-])cccc3c21 | 6.3 | – | – |
| CN(CCCNc1nc2ccc(Cl)cc2n2cccc12)CCCNc1nc2ccc(Cl)cc2n2cccc12 | 0.28 | – | – |
| CCN(CC)CCCC(C)Nc1cc(CCCCCCCCCCc2cc(NC(C)CCCN(CC)CC)c3ccccc3n2)nc2ccccc12 (centres undefined) | 0.017 | – | – |
| CCN(CC)CCCC(C)Nc1cc(CCCCCCCCCCCCc2cc(NC(C)CCCN(CC)CC)c3ccccc3n2)nc2ccccc12 (centres undefined) | 0.016 | – | – |
| CS(=O)(=O)Nc1ccc(Nc2c3ccccc3nc3cc(Cl)ccc23)cc1 | – | – | IC50 (Plasmodium falciparum [2]; Plasmodium falciparum, K1): 1 µM |
| C=CC1CN2CCC1C[C@@H]2[C@@H](O)c1ccnc2ccc(OC)cc12 (single isomer, unassigned) [QUINIDINE] | – | 0.051 | – |
| C=CC1CN2CCC1C[C@H]2[C@H](O)c1ccnc2ccc(OC)cc12 (single isomer, unassigned) [QUININE] | – | 0.081 | – |
| CC(CCCN)Nc1ccnc2cc(Cl)ccc12 (centres undefined) [BIDESETHYL CHLOROQUINE] | – | 1.34 | – |
| C[n+]1c2ccccc2cc2[n-]c3ccccc3c21 [CRYPTOLEPINE HYDROCHLORIDE] | 100 | – | – |
| CC(CCCN1CCCC1)Nc1ccnc2cc(Cl)ccc12 (centres undefined) [Chloroquine-pyrolidinyl] | – | 0.0896 | – |
| CCN(CC)Cc1cc(Nc2ccnc3cc(Cl)ccc23)cc(-c2ccc(Cl)cc2)c1 [DEHYDROXY TEBAQUINE] | – | 0.0693 | – |
| N=C(N)c1ccc(/N=N/Nc2ccc(C(=N)N)cc2)cc1 [DIMINAZENE] | – | – | IC50 (Plasmodium falciparum [6]): 0.19 µM |
| N=C(N)c1ccc(OCCCOc2ccc(C(=N)N)cc2)cc1 [PROPAMIDINE] | – | – | IC50 (Plasmodium falciparum [6]): 0.0056 µM |
| CCN(CC)CCCC(C)Nc1c2ccc(Cl)cc2nc2ccc(OC)cc12 (centres undefined) [QUINACRINE] | – | 0.043 | – |
| N=C(N)c1ccc(/C=C/c2ccc(C(=N)N)cc2)cc1 [STILBAMIDINE] | – | – | IC50 (Plasmodium falciparum [6]): 0.027 µM |
| CC(C)(C)NCc1cc(Nc2ccnc3cc(Cl)ccc23)cc(-c2ccc(Cl)cc2)c1O [TEBUQUINE] | – | 0.013 | – |
